What was measured:
4T1 = assay: Antitumor activity against mouse 4T1 cells implanted in mouse assessed as tumor growth inhibition at 2 mg/kg, ip administered daily for 12 days relative to control; assay type: functional; conditions: 4T1, ip, 288 h, time 12 day, read-out: TGI
How it was run: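 Orthotopic 4T1 tumor-bearing mice were randomized into four groups (n = 6) once tumors reached about 100 mm2. Groups received vehicle (saline), test compound at 1 or 2 mg/kg, or doxorubicin 1 mg/kg, all intraperitoneally every day. Tumor volume and body weight were measured daily. Inhibition ratio was computed against saline at study end, and tumors were weighed.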

MDA-MB-231 [1] = assay: Induction of apoptosis in human MDA-MB-231 cells assessed as necrotic cells at 1 uM measured after 24 hrs by annexin V-FITC/propidium iodide staining based flow cytometry (reference value: 4.74%); assay type: functional
[2] = Toxicity in mouse implanted with mouse 4T1 cells assessed as increase in liver size at 2 mg/kg, ip administered daily for 12 days measured post last dose; assay type: organism-based; conditions: in vivo, 288 h, time 12 day
How it was run: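 Orthotopic 4T1-bearing mice (n = 6 per group) were dosed i.p. daily with vehicle, compound at 1 or 2 mg/kg, or doxorubicin at 1 mg/kg. At the end of treatment, tumors and major organs (liver, spleen) were harvested and photographed. Sections were H&E stained and examined by microscope.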

MDA-MB-231 [3] = assay: Induction of apoptosis in human MDA-MB-231 cells assessed as early apoptotic cells at 1 uM measured after 24 hrs by annexin V-FITC/propidium iodide staining based flow cytometry (reference value: 1.49%); assay type: functional
MDA-MB-231 [4] = assay: Cell cycle arrest in human MDA-MB-231 cells assessed as accumulation at G2 phase at 1 uM measured after 24 hrs by propidium iodide staining based flow cytometry (reference value: 5.77%); assay type: functional
How it was run: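 MDA-MB-231 cells were seeded at 5 × 10^5 cells/mL and treated for 24 h. They were then trypsinized and washed twice in cold PBS. Cells were resuspended in PBS, stained with PI for 15 min at room temperature in the dark, and analyzed by flow cytometry.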

MDA-MB-231 [5] = assay: Induction of apoptosis in human MDA-MB-231 cells assessed as late apoptotic cells at 0.1 uM measured after 24 hrs by annexin V-FITC/propidium iodide staining based flow cytometry (reference value: 2.84%); assay type: functional
[6] = target: Tyrosine-protein kinase JAK2 (Homo sapiens, UniProt O60674); assay: Inhibition of JAK2 (unknown origin)
How it was run: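 Kinase inhibition was measured in two independent repeats, and IC50 is reported as their average with SD.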

Chain of Tyrosine-protein kinase JAK2 (O60674 whole entry): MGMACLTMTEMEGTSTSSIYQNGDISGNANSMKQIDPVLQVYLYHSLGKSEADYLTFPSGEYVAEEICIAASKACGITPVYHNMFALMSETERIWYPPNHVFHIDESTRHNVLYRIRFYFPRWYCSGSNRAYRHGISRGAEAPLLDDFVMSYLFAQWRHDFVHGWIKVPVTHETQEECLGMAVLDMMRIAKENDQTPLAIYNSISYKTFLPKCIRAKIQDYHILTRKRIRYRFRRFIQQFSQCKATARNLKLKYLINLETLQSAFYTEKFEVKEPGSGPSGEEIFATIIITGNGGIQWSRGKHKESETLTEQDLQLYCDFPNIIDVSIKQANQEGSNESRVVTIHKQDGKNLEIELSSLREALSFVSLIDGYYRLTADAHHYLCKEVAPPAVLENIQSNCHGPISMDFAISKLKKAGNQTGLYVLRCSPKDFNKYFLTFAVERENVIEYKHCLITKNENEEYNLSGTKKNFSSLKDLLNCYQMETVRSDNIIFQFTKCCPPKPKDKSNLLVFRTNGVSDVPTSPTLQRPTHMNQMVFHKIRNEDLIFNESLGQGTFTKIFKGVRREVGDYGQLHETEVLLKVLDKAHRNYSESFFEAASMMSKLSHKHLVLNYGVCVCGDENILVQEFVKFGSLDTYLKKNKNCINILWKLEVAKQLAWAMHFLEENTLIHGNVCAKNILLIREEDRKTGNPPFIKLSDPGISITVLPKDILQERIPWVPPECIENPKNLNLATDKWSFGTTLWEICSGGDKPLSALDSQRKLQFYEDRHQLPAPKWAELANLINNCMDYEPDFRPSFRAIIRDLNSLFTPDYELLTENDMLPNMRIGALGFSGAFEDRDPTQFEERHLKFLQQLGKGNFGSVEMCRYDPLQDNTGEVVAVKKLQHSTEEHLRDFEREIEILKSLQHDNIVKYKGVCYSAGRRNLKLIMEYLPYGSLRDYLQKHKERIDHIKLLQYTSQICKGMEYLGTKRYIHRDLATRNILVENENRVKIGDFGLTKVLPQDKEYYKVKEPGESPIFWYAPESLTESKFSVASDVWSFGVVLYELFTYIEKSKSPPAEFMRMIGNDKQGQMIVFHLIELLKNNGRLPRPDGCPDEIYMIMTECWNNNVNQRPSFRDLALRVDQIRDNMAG

O=C1C=CC2(C=C1)OCC(=O)N2c1nc(-c2cccc3ccccc23)nn1-c1ccccc1
inhibition in vivo at 2 mg/kg (4T1): 38.8% | Activity (MDA-MB-231 [1]): 13.1% | Activity [2]: Toxic | Activity (MDA-MB-231 [3]): 22.2% | Activity (MDA-MB-231 [4]): 23.87% | Activity (MDA-MB-231 [5]): 2.69% | IC50 [6]: 59 µM
